Measured values published in ChEMBL document CHEMBL2346608, “New annelated thieno[2,3-e][1,2,3]triazolo[1,5-a]pyrimidines, with potent anticancer activity, designed through VLAK protocol” (2013).

Key:
Assay type in all cases: functional
DU-145 = assay: Antiproliferative activity against human DU145 cells after 48 hrs by sulforhodamine B assay; conditions: DU-145, 48 h
Method in brief: (§1)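 Cells grown in RPMI 1640 with 5% FBS and 2 mM L-glutamine, plated at 5000–40,000 cells/well and preincubated 24 h at 37 °C, 5% CO2. Five drug concentrations (10-fold or ½-log dilutions from DMSO stocks) applied for 48 h. TCA-fixed (final 10% adherent, 16% suspension), SRB-stained, A515 read. Growth versus time-zero and control wells gave GI50, TGI, LC50.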

[1] = Antiproliferative activity against human EKVX cells after 48 hrs by sulforhodamine B assay; method in brief: as §1
NCI-H522 = assay: Antiproliferative activity against human NCI-H522 cells after 48 hrs by sulforhodamine B assay; conditions: NCI-H522, 48 h; method in brief: as §1
COLO 205 = assay: Antiproliferative activity against human COLO205 cells after 48 hrs by sulforhodamine B assay; conditions: COLO 205, 48 h; method in brief: as §1
OVCAR-4 = assay: Antiproliferative activity against human OVCAR4 cells after 48 hrs by sulforhodamine B assay; conditions: OVCAR-4, 48 h; method in brief: as §1
Malme-3M = assay: Antiproliferative activity against human MALME-3M cells after 48 hrs by sulforhodamine B assay; method in brief: as §1
CCRF-CEM = assay: Antiproliferative activity against human CCRF-CEM cells after 48 hrs by sulforhodamine B assay; method in brief: as §1
MCF7 = assay: Antiproliferative activity against human MCF7 cells after 48 hrs by sulforhodamine B assay; conditions: MCF7, 48 h; method in brief: as §1
UO-31 = assay: Antiproliferative activity against human UO31 cells after 48 hrs by sulforhodamine B assay; conditions: UO-31, 48 h
Method in brief: (§2)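 Cells in RPMI 1640 with 5% FBS and 2 mM L-glutamine were seeded at 5000–40,000/well according to doubling time and preincubated 24 h at 37 °C in 5% CO2. Time-zero plates were TCA-fixed when drug was added. Five 10-fold or ½-log dilutions from DMSO stocks were added for 48 h. After SRB staining, A515 was read and GI50 derived from [(Ti−Tz)/(C−Tz)]×100 = 50.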

U-251 = assay: Antiproliferative activity against human U251 cells after 48 hrs by sulforhodamine B assay; conditions: U-251, 48 h; method in brief: as §2
HCT-15 = assay: Antiproliferative activity against human HCT15 cells after 48 hrs by sulforhodamine B assay; conditions: HCT-15, 48 h; method in brief: as §1
SF-295 = assay: Antiproliferative activity against human SF295 cells after 48 hrs by sulforhodamine B assay; conditions: SF-295, 48 h; method in brief: as §1
HOP-62 = assay: Antiproliferative activity against human HOP62 cells after 48 hrs by sulforhodamine B assay; conditions: HOP-62, 48 h; method in brief: as §1
RPMI-8226 = assay: Antiproliferative activity against human RPMI8226 cells after 48 hrs by sulforhodamine B assay; conditions: RPMI-8226, 48 h, read-out: pLC50 (the source's name) (converted); method in brief: as §1
HT-29 = assay: Antiproliferative activity against human HT-29 cells after 48 hrs by sulforhodamine B assay; conditions: HT-29, 48 h; method in brief: as §1
MDA-MB-468 = assay: Antiproliferative activity against human MDA-MB-468 cells after 48 hrs by sulforhodamine B assay; conditions: MDA-MB-468, 48 h; method in brief: as §1
K562 = assay: Antiproliferative activity against human K562 cells after 48 hrs by sulforhodamine B assay; conditions: K562, 48 h; method in brief: as §1
A498 = assay: Antiproliferative activity against human A498 cells after 48 hrs by sulforhodamine B assay; conditions: A498, 48 h; method in brief: as §1
ACHN = assay: Antiproliferative activity against human ACHN cells after 48 hrs by sulforhodamine B assay; method in brief: as §1
MOLT-4 = assay: Antiproliferative activity against human MOLT4 cells after 48 hrs by sulforhodamine B assay; conditions: MOLT-4, 48 h; method in brief: as §1
T47D = assay: Antiproliferative activity against human T47D cells after 48 hrs by sulforhodamine B assay; method in brief: as §2
MDA-MB-231 = assay: Antiproliferative activity against human MDA-MB-231 cells after 48 hrs by sulforhodamine B assay; conditions: MDA-MB-231, 48 h; method in brief: as §1
SNB-75 = assay: Antiproliferative activity against human SNB75 cells after 48 hrs by sulforhodamine B assay; conditions: SNB-75, 48 h; method in brief: as §2
TK-10 = assay: Antiproliferative activity against human TK10 cells after 48 hrs by sulforhodamine B assay; conditions: TK-10, 48 h; method in brief: as §2
NCI-H460 = assay: Antiproliferative activity against human NCI-H460 cells after 48 hrs by sulforhodamine B assay; conditions: NCI-H460, 48 h; method in brief: as §1
NCI-H322M = assay: Antiproliferative activity against human NCI-H322M cells after 48 hrs by sulforhodamine B assay; method in brief: as §1
RXF 393 = assay: Antiproliferative activity against human RXF393 cells after 48 hrs by sulforhodamine B assay; conditions: RXF 393, 48 h; method in brief: as §1
HCT-116 = assay: Antiproliferative activity against human HCT116 cells after 48 hrs by sulforhodamine B assay; conditions: HCT-116, 48 h; method in brief: as §1
SNB-19 = assay: Antiproliferative activity against human SNB19 cells after 48 hrs by sulforhodamine B assay; conditions: SNB-19, 48 h; method in brief: as §1

Q: With `O=C(CCCn1c(=O)c2sc3ccccc3c2n2nnc(-c3ccccc3)c12)NCCc1c[nH]cn1` as the molecule, how does the GI50 (DU-145) read?
A: The GI50 was 1.55 µM.

Q: And the LC50 (DU-145)?
A: Its LC50 is 5.75 µM.

Q: And the TGI (DU-145; read-out: pTGI (converted))?
A: The TGI was 2.95 µM.

Q: And the GI50 [1]?
A: Its GI50 is 2.69 µM.

Q: And the LC50 [1]?
A: The LC50 was greater than 100 µM.

Q: What about the TGI ([1]; read-out: pTGI (converted)) of the same molecule?
A: Its TGI is 8.71 µM.

Q: And the GI50 (NCI-H522)?
A: Its GI50 is 1.05 µM.

Q: And the LC50 (NCI-H522)?
A: Its LC50 is 81.3 µM.

Q: And the TGI (NCI-H522; read-out: pTGI (converted))?
A: The TGI was 11.7 µM.

Q: And the GI50 (COLO 205)?
A: Its GI50 is 1.1 µM.

Q: What about the LC50 (COLO 205) of the same molecule?
A: Its LC50 is greater than 100 µM.

Q: What about the TGI (COLO 205; read-out: pTGI (converted)) of the same molecule?
A: Its TGI is 4.79 µM.

Q: What about the GI50 (OVCAR-4) of the same molecule?
A: Its GI50 is 1.74 µM.

Q: What about the TGI (OVCAR-4; read-out: pTGI (converted)) of the same molecule?
A: Its TGI is 3.8 µM.

Q: And the GI50 (Malme-3M)?
A: The GI50 was 2.51 µM.

Q: And the LC50 (Malme-3M)?
A: The LC50 was greater than 100 µM.

Q: What about the TGI (Malme-3M; read-out: pTGI (converted)) of the same molecule?
A: Its TGI is 5.5 µM.

Q: What about the LC50 (CCRF-CEM) of the same molecule?
A: The LC50 was greater than 100 µM.

Q: And the TGI (CCRF-CEM; read-out: pTGI (converted))?
A: The TGI was greater than 100 µM.

Q: And the GI50 (MCF7)?
A: The GI50 was 1.45 µM.

Q: What about the LC50 (MCF7) of the same molecule?
A: Its LC50 is 6.46 µM.

Q: And the TGI (MCF7; read-out: pTGI (converted))?
A: The TGI was 3.09 µM.

Q: What about the GI50 (UO-31) of the same molecule?
A: The GI50 was 1.91 µM.

Q: What about the TGI (UO-31; read-out: pTGI (converted)) of the same molecule?
A: Its TGI is 3.72 µM.

Q: And the GI50 (U-251)?
A: The GI50 was 1.05 µM.

Q: And the LC50 (U-251)?
A: The LC50 was 4.68 µM.

Q: And the TGI (U-251; read-out: pTGI (converted))?
A: Its TGI is 2.24 µM.

Q: What about the GI50 (HCT-15) of the same molecule?
A: The GI50 was 1.26 µM.

Q: What about the LC50 (HCT-15) of the same molecule?
A: The LC50 was 5.01 µM.

Q: What about the TGI (HCT-15; read-out: pTGI (converted)) of the same molecule?
A: The TGI was 2.51 µM.

Q: And the GI50 (SF-295)?
A: Its GI50 is 1.7 µM.

Q: And the TGI (SF-295; read-out: pTGI (converted))?
A: Its TGI is 3.63 µM.

Q: And the GI50 (HOP-62)?
A: Its GI50 is 2.29 µM.

Q: What about the LC50 (HOP-62) of the same molecule?
A: The LC50 was greater than 100 µM.

Q: And the TGI (HOP-62; read-out: pTGI (converted))?
A: The TGI was 5.25 µM.

Q: What about the CC50 (RPMI-8226) of the same molecule?
A: Its CC50 is greater than 100 µM.

Q: What about the GI50 (HT-29) of the same molecule?
A: Its GI50 is 1.35 µM.

Q: And the LC50 (HT-29)?
A: The LC50 was 7.41 µM.

Q: And the TGI (HT-29; read-out: pTGI (converted))?
A: Its TGI is 3.16 µM.

Q: What about the GI50 (MDA-MB-468) of the same molecule?
A: Its GI50 is 1.7 µM.

Q: What about the LC50 (MDA-MB-468) of the same molecule?
A: Its LC50 is 7.94 µM.

Q: And the TGI (MDA-MB-468; read-out: pTGI (converted))?
A: The TGI was 3.72 µM.

Q: What about the GI50 (K562) of the same molecule?
A: Its GI50 is 0.437 µM.

Q: And the GI50 (A498)?
A: The GI50 was 1.55 µM.

Q: And the LC50 (A498)?
A: Its LC50 is 5.75 µM.

Q: And the TGI (A498; read-out: pTGI (converted))?
A: The TGI was 3.02 µM.

Q: What about the GI50 (ACHN) of the same molecule?
A: Its GI50 is 1.66 µM.

Q: And the LC50 (50% lethal concentration) (ACHN)?
A: The LC50 (50% lethal concentration) was 5.5 µM.

Q: And the TGI (ACHN; read-out: pTGI (converted))?
A: The TGI was 3.02 µM.

Q: What about the GI50 (MOLT-4) of the same molecule?
A: Its GI50 is 1.17 µM.

Q: And the GI50 (T47D)?
A: Its GI50 is 1.41 µM.

Q: What about the LC50 (T47D) of the same molecule?
A: Its LC50 is greater than 100 µM.

Q: And the TGI (T47D; read-out: pTGI (converted))?
A: Its TGI is 4.47 µM.

Q: What about the GI50 (MDA-MB-231) of the same molecule?
A: The GI50 was 1.91 µM.

Q: What about the LC50 (MDA-MB-231) of the same molecule?
A: Its LC50 is 6.76 µM.

Q: What about the TGI (MDA-MB-231; read-out: pTGI (converted)) of the same molecule?
A: The TGI was 3.63 µM.

Q: What about the GI50 (SNB-75) of the same molecule?
A: The GI50 was 1.86 µM.

Q: And the LC50 (concentration killing 50% of starting cells) (SNB-75)?
A: Its LC50 (concentration killing 50% of starting cells) is 8.71 µM.

Q: And the TGI (SNB-75; read-out: pTGI (converted))?
A: Its TGI is 4.07 µM.

Q: And the GI50 (TK-10)?
A: Its GI50 is 2.14 µM.

Q: What about the TGI (TK-10; read-out: pTGI (converted)) of the same molecule?
A: The TGI was 3.98 µM.

Q: And the GI50 (NCI-H460)?
A: Its GI50 is 1.86 µM.

Q: What about the LC50 (NCI-H460) of the same molecule?
A: Its LC50 is 7.76 µM.

Q: What about the TGI (NCI-H460; read-out: pTGI (converted)) of the same molecule?
A: Its TGI is 3.8 µM.

Q: And the GI50 (NCI-H322M)?
A: Its GI50 is 2.24 µM.

Q: What about the LC50 (NCI-H322M) of the same molecule?
A: Its LC50 is 21.4 µM.

Q: What about the TGI (NCI-H322M; read-out: pTGI (converted)) of the same molecule?
A: Its TGI is 5.5 µM.

Q: What about the GI50 (RXF 393) of the same molecule?
A: Its GI50 is 2.51 µM.

Q: And the LC50 (RXF 393)?
A: Its LC50 is greater than 100 µM.

Q: And the TGI (RXF 393; read-out: pTGI (converted))?
A: Its TGI is 5.01 µM.

Q: What about the GI50 (HCT-116) of the same molecule?
A: The GI50 was 0.339 µM.

Q: What about the LC50 (HCT-116) of the same molecule?
A: The LC50 was greater than 100 µM.

Q: What about the TGI (HCT-116; read-out: pTGI (converted)) of the same molecule?
A: The TGI was 1.66 µM.

Q: What about the GI50 (SNB-19) of the same molecule?
A: Its GI50 is 1.7 µM.

Q: What about the LC50 (SNB-19) of the same molecule?
A: Its LC50 is greater than 100 µM.

Q: And the TGI (SNB-19; read-out: pTGI (converted))?
A: Its TGI is 5.01 µM.
